Measured values as given in ChEMBL document CHEMBL3091376, “Design, synthesis and in vitro anticancer evaluation of 4,6-diamino-1,3,5-triazine-2-carbohydrazides and -carboxamides” (Bioorg Med Chem Lett, 2013).
pIC50: −log10 of the molar value. Counter-ions that a name gives are not always drawn. Peptide text beside a SMILES is read from it. * marks the point of attachment. Cbz = O=C(OCc1ccccc1)*

Assays:
[1] = Growth inhibition of human MCF10A cells after 72 hrs by CellTiter-Blue assay; type: cell-based; conditions: MCF-10A
Procedure, shortened: (§1)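 CellTiter-Blue viability assay after 72 h exposure to test compound. IC50 (μM) reported as the mean of triplicates with standard deviation. Some values are approximate owing to low solubility in medium.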

[2] = tested on: MCF7; assay: Growth inhibition of human MCF7 cells after 72 hrs by CellTiter-Blue assay; type: functional, cell-based; conditions: MCF7, 72 h; procedure, shortened: as §1
[3] = tested on: MDA-MB-231; assay: Growth inhibition of human MDA-MB-231 cells after 72 hrs by CellTiter-Blue assay; type: functional, cell-based; conditions: MDA-MB-231, 72 h; procedure, shortened: as §1

Row | SMILES | pIC50 [1] | pIC50 [2] | pIC50 [3]
1 | COc1cccc2c1C(=O)c1c(O)c3c(c(O)c1C2=O)C[C@@](O)(C(=O)CO)C[C@@H]3O[C@H]1C[C@H](N)[C@H](O)[C@H](C)O1 [DOXORUBICIN HYDROCHLORIDE] | 5.95 |  | 
2 | CC(C)C[C@@H](C=O)NC(=O)[C@H](CC(C)C)NC(=O)[C@H](CC(C)C)NC(=O)OCc1ccccc1 [MG-132] (Cbz-Leu-Leu-Leu-aldehyde) | 6.54 | 6.89 | 6.74
